CHRM4 antagonist: human M4 muscarinic receptor antagonists, primary screen, CHO cells, Fluo-8 calcium fluorescence; Muscarinic acetylcholine receptor M4 (Homo sapiens), P08173; CHO-hM4 cells, ACh EC80; inhibition, % at 3 µM; hit rate 0.73% among 360,000; AID 624125, 2012;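 active = inhibition above its plate's cutoff, the mean inhibition of sample wells plus 3 SD, cut at about 27% in these data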;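 also: 0% = acetylcholine EC80 with DMSO and 100% = DMSO without agonist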
CHRM4 PAM: human M4 muscarinic receptor positive allosteric modulators, primary screen, CHO-K1 cells, Fluo-8 calcium fluorescence. CHO-K1 hM4/Gqi5, ACh EC20; 0% = ACh EC20, 100% = maximal ACh. hit rate 0.4% among 360,000. AID 624126, 2012. Muscarinic acetylcholine receptor M4 (Homo sapiens), P08173. activation, % at 3 µM;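 active = activation above its plate's cutoff, the mean activation of sample wells plus 3 SD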
M4 ag: human M4 muscarinic receptor agonists, primary screen, CHO-K1 cells, Fluo-8 calcium fluorescence | Muscarinic acetylcholine receptor M4 (Homo sapiens), P08173 | CHO-K1 hM4/Gqi5; vehicle 0%, full acetylcholine response 100% | activation, % at 3 µM | hit rate 0.14% among 360,000;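 active = activation above the run mean over all test wells plus 3 SD, cut at about 32% in these data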;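 also: peak over basal fluorescence ratio per well then scaled between controls; 0% = DMSO wells and 100% = acetylcholine at EC100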
M5 PAM: human M5 muscarinic receptor positive allosteric modulators, primary screen, CHO-K1 cells, Fluo-8 calcium fluorescence | Muscarinic acetylcholine receptor M5 (Homo sapiens), P08912 | CHO-K1 hM5, ACh EC20 PAM; 0% = ACh EC20, 100% = ACh EC100 | activation, % at 3 µM | hit rate 0.3% among 360,000;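 active = activation above the run cutoff, the mean activation of all test compounds plus 3 SD, cut at about 18% in these data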
Target sequence (P08912 whole entry, looked up): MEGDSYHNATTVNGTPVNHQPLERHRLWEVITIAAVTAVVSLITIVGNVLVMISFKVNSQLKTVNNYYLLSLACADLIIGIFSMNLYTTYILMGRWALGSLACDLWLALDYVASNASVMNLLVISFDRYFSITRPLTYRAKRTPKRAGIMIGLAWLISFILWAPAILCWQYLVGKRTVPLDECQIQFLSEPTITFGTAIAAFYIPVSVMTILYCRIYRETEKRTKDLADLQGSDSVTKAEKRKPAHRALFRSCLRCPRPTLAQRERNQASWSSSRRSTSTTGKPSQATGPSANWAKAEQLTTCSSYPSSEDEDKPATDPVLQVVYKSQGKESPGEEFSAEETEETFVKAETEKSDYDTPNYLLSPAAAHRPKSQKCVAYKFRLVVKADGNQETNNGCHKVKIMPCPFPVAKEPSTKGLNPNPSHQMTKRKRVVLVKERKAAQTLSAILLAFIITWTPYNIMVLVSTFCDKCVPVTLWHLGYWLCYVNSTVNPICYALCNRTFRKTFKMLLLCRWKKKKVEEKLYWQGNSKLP
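System: CHO-K1 hM5 cells. Reagent: acetylcholine, EC20 level. Compound dosing: single dose, 3 µM nominal final test concentration. Timing: Post-acetylcholine fluorescence recording 140 s. Detection: Fluo-8 calcium fluorescence. Read-out: % activation, ACh-normalized. Benchmarks: ACh EC20 and EC100 wells. Repeats: singlicate, one well per test compound.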
M5 ag: human M5 muscarinic receptor agonists, primary screen, CHO-K1 cells, Fluo-8 calcium fluorescence. AID 624037, 2012. activation, % at 3 µM. hit rate 0.19% among 360,000. CHO-K1 hM5 cells; 0% DMSO wells, 100% maximal acetylcholine response;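 active = activation above the run's mean over test compounds plus 3 SD, cut at about 23% in these data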;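 also: signal is peak over basal fluorescence ratio across the kinetic read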
M5 antag: human M5 muscarinic receptor antagonists, primary screen, CHO cells, Fluo-8 calcium fluorescence; inhibition, % at 3 µM; hit rate 0.59% among 360,000; CHO-hM5 cells, ACh EC80; Muscarinic acetylcholine receptor M5 (Homo sapiens), P08912; AID 624040, 2012;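 active = inhibition above a per-plate cutoff, the mean of that plate's test compounds plus 3 SD, cut at about 27% in these data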;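 also: 0% = acetylcholine EC80 with DMSO and 100% = DMSO without agonist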
* hit, by the source's call. A selection: hits, their analogues and other compounds. The true share with any hit is near 1.9%.

SMILES	CHRM4 antagonist	CHRM4 PAM	M4 ag	M5 PAM	M5 ag	M5 antag
CCCCNC(=O)c1nc(C2CCNCC2)oc1-c1cccc(C(F)(F)F)c1	-11	5	3	0	1	2
Cc1ccc(-c2nc3ccccc3n2C(C(=O)NC(C)(C)C)C2CC2)cc1 (stereo not given)	-3	2	3	0	0	1
COc1cc(C#Cc2c(-c3cncn3C)n(C)c3ccc(-c4ccc(CN5CCOCC5)cc4)cc23)cc(OC)c1	30*	-10	5	-5	-2	7
CN(C)CCNC(=O)C(c1ccccc1)c1ccccc1	-4	-5	1	-8	-20	11
C=C(Cl)COc1ccc2c(C)cc(=O)oc2c1	8	10	-2	18*	-4	-14
O=C1NC(=S)S/C1=C\c1cc(Cl)cc(Cl)c1O	12	-13	52*	-41	193*	30*
CCOC(=O)c1ccc(NC(=S)NCCc2ccccc2)cc1	13	-11	13	-18	2	24
O=C(c1ccccc1)N(Cc1ccccc1)Cc1ccccc1	10	-3	0	0	-1	-1
Cn1nccc1C(=O)Nc1cccc(S(=O)(=O)N2CCOCC2)c1	8	22*	1	2	-1	-2
O=c1[nH]c(C2CCN(S(=O)(=O)c3cccc(Cl)c3)CC2)nc2c1nnn2Cc1ccccc1	96*	-18	0	-1	-3	6
O=C1c2ccccc2C(=O)N1Cc1ccco1	1	7	1	1	-9	-4
CSc1ccccc1NC(=O)COC(=O)Cc1cccs1	7	4	1	-3	-1	4
C[n+]1cn(CC(O)COCc2ccccc2)c2ccccc21 (stereo not given)	-8	1	1	0	-2	-1
COc1ccc(OC(F)(F)F)cc1CC1(C)C(=O)Nc2ccc(S(=O)(=O)NC3CCCCC3)cc21 (stereo not given)	-2	-3	-2	-4	-2	4
CC(C)Cc1ccc(-c2cc(=O)[nH][nH]2)cc1	5	-10	20	-13	-2	28*
CN1CCC(OC(=O)c2ccccc2)CC1	-6	-1	0	-12	-9	10
CCN(CC)CCOC(=O)C1(C2CCCCC2)CCCCC1	98*	-16	2	-19	-2	99*
C[C@H](CO)N1C[C@H](C)[C@@H](CN(C)Cc2ccc(C(=O)O)cc2)Oc2ncc(Br)cc2C1=O	-17	2	1	6	1	-5
COc1cccc(Nc2nc(C(N)Cc3ccc(C(F)(F)F)cc3)cs2)n1 (stereo not given)	12	15	9	6	4	9
CCc1ccc(OC2(C)CCN(Cc3ccccc3OC(F)F)C2)cc1 (stereo not given)	6	-4	-1	-2	0	9
O=C1Nc2ccc(Br)cc2/C1=C/C1CC=CCC1 (stereo not given)	-14	14	0	26*	3	2
CN1OC[C@@H]2CN(Cc3ccccc3)[C@H](c3ccc(-n4ccnc4)cc3)C[C@@H]21	-16	6	1	-4	-2	8
CCOC1=C2[C@@H](CN(S(=O)(=O)c3ccc(C)cc3)[C@H]2c2ccccc2Cl)[C@H]2C(=O)N(Cc3ccccc3)C(=O)[C@H]2C1	-7	1	1	-6	0	6
CCC(CC)C(=O)N(C)c1c(C)nc2c(OCc3ccc(C(F)(F)F)cc3)cccn12	-18	7	2	3	-4	-2
CCOC(=O)c1nn(-c2ccc(C)cc2)c(=O)cc1OCC(=O)Nc1cc(C)ccc1OC	-14	-2	-1	10	0	-11
SMILES	CHRM4 antagonist	CHRM4 PAM	M4 ag	M5 PAM	M5 ag	M5 antag
Cc1ccc2c(C(=O)CN3CCCCC3)c(C)[nH]c2c1	-11	8	1	2	-5	2
CCOC(=O)Cc1ccc(Nc2nc3cc(-c4sccc4C)sc3c(=O)n2C)cc1	-14	-1	0	-3	-3	-7
Cc1cccc(-c2ccc([N+](=O)[O-])cc2CN2CCN(c3ncc(Cc4ccccc4)cn3)CC2)c1	11	-10	2	1	-4	-4
NC(=O)c1nsc(C(=O)N(c2ccccc2)C(C(=O)NCc2ccc(F)cc2)c2ccc(O)cc2)c1N (stereo not given)	31*	-18	31	-9	4	14
Nc1cc(=O)[nH]c(SCCOc2ccccc2)n1	2	-10	18	-16	-1	27*
c1ccc(CNc2ncnc3sccc23)cc1	3	-4	14	-14	5	40*
O=C(COC(=O)CSc1ccc(Cl)cc1)NCCc1ccccc1	-14	24*	3	4	-3	-3
CC(C)NC(=O)C1(C#N)C=C1c1ccccc1 (stereo not given)	-5	9	1	2	-3	2
CCOC(=O)c1ccc(N=C2C(=S)N(c3ccc(C(=O)OCC)cc3)C(=N)N2/N=C/c2ccccc2)cc1	99*	-31	1	-20	-7	87*
CC(=O)c1ccc(N2CCN(C(=S)Nc3ccc(Oc4ccccc4)cc3)CC2)cc1	19	-21	13	-31	2	35*
CN(C)c1ccc(NC(=O)CN2CCC(N3CCCCC3)CC2)cc1	-17	7	1	24*	-3	0
Cc1cc(C(=O)CN2C(=O)NC(C)(c3ccccc3)C2=O)c(C)n1CC1CCCO1 (stereo not given)	27*	18	3	-2	2	3
CCOC(=O)C1=C(COC(=O)CNS(=O)(=O)c2ccc(C)c(C)c2)NC(=O)NC1C (stereo not given)	0	-3	3	-1	1	-3
Cc1cc(C(=O)CN2C(=O)CCC2=O)c(C)n1Cc1ccccc1	-12	18*	4	17	4	-9
CNC(=S)NCc1ccc2[nH]c(C)cc2c1	-3	5	0	18*	-3	1
CCc1nc2ccc(C(=O)N(C)CCCN(C)C)cn2c1N(C)Cc1cc2ccccc2s1	15	-10	1	-2	-11	4
CC(NC(=O)/C=C/c1ccccc1)c1ccccc1 (stereo not given)	-9	9	4	0	31*	2

Source: PubChem
